Laboratory results: ChEMBL document CHEMBL1156261, “Evaluation of substituted N,N'-diarylsulfonamides as activators of the tumor cell specific M2 isoform of pyruvate kinase” (J Med Chem, 2010)
Activity calls are given as the source filed them. The rule behind the calls is not given here.

Assays:
[1] = molecular target: Pyruvate kinase PKLR (Homo sapiens) (UniProt P30613); test: Activation of PKR assessed as pyruvate formation by fluorescent pyruvate kinase-lactate dehydrogenase coupled assay relative to control; set-up: concentration or dose not given beside the values
Pyruvate kinase PKLR (Homo sapiens), sequence (P30613 whole entry, looked up): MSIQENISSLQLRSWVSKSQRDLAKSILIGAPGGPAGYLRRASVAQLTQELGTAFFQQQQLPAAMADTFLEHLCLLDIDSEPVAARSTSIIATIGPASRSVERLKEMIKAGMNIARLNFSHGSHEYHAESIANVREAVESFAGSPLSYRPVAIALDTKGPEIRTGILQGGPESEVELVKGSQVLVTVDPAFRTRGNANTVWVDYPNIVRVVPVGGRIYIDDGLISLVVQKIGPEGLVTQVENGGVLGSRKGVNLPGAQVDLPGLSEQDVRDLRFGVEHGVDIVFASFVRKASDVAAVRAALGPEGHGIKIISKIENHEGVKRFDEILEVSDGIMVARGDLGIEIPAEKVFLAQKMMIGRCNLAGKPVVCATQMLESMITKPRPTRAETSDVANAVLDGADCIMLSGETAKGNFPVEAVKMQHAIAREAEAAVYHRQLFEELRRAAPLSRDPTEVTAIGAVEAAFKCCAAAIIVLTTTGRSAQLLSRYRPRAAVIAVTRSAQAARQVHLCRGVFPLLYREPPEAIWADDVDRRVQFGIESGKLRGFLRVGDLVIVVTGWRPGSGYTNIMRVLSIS

[2] = molecular target: Pyruvate kinase PKLR (Homo sapiens) (UniProt P30613); test: Activation of PKR assessed as ATP product formation by luminescent pyruvate kinase-luciferase coupled assay relative to control; set-up: concentration or dose not given beside the values
Procedure, shortened: (§1)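 Luciferase-coupled ATP production assay run as for PKM2: imidazole pH 7.2 buffer with KCl, MgCl2, Tween 20 and BSA, 0.1 mM ADP, 0.5 mM PEP, 1 h at r.t., Kinase-Glo luminescence. Enzyme final concentrations were PKM1 1 nM, PKL 0.1 nM, PKR 0.1 nM. % activation normalized to DMSO (neutral) and no-enzyme controls.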

[3] = molecular target: Pyruvate kinase PKLR (Homo sapiens) (UniProt P30613); test: Activation of PKL assessed as pyruvate formation by fluorescent pyruvate kinase-lactate dehydrogenase coupled assay relative to control; set-up: concentration or dose not given beside the values
[4] = molecular target: Pyruvate kinase PKLR (Homo sapiens) (UniProt P30613); test: Activation of PKL assessed as ATP product formation by luminescent pyruvate kinase-luciferase coupled assay relative to control; set-up: concentration or dose not given beside the values; procedure, shortened: as §1
Pyruvate kinase PKM [5] = molecular target: T1, Pyruvate kinase PKM (Homo sapiens, UniProt P14618); test: Activation of PKM2 assessed as ATP product formation at 57 uM by luminescent pyruvate kinase-luciferase coupled assay relative to fructose-1,6-bis-phosphate
T1 sequence (P14618 2-531 limits assumed): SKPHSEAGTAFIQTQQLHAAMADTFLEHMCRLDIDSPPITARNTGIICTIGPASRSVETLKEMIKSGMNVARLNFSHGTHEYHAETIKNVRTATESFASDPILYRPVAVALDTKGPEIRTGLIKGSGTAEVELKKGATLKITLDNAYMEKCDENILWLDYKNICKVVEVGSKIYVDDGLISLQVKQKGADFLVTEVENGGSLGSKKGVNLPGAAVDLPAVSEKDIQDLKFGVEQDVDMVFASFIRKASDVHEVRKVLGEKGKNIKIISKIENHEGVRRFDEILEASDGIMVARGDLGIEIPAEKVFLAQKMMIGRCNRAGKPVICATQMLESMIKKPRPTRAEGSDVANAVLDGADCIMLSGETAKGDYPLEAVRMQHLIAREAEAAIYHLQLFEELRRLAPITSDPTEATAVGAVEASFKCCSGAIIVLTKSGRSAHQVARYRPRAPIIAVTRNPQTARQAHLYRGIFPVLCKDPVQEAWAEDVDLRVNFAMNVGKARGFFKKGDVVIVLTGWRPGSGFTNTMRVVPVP
Procedure, shortened: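 Recombinant human PKM2 (0.1 nM final) in 50 mM imidazole pH 7.2, 50 mM KCl, 7 mM MgCl2, 0.01% Tween 20, 0.05% BSA; 0.1 mM ADP, 0.5 mM PEP; 1 h at r.t., then Kinase-Glo luciferase read of ATP formed. Activation % = (c−n)/(n−i)×100 against DMSO and no-enzyme controls; 100% ≈ 2-fold over basal signal. Max response taken at 57 μM; three separate experiments.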

Pyruvate kinase PKM [6] = molecular target: T1, Pyruvate kinase PKM; test: Activation of PKM1 assessed as pyruvate formation by fluorescent pyruvate kinase-lactate dehydrogenase coupled assay
Pyruvate kinase PKM [7] = molecular target: T1, Pyruvate kinase PKM; test: Activation of PKM1 assessed as ATP product formation by luminescent pyruvate kinase-luciferase coupled assay; procedure, shortened: as §1

Row | SMILES | Activity [1] [%] | Activity [2] [%] | Activity [3] [%] | Activity [4] [%] | Activity (Pyruvate kinase PKM [5]) [%] | Activity (Pyruvate kinase PKM [6]) | Activity (Pyruvate kinase PKM [7])
1 | COc1cccc(S(=O)(=O)N2CCN(S(=O)(=O)c3ccc4c(c3)OCCO4)CC2)c1 | < 30 | < 30 | < 30 | < 30 | 90 | inactive | inactive
2 | O=S(=O)(c1cccc(C(F)(F)F)c1)N1CCN(S(=O)(=O)c2ccc3c(c2)OCCO3)CC1 | < 30 | < 30 | < 30 | < 30 | 39.3 | inactive | inactive
3 | COc1cc(F)c(S(=O)(=O)N2CCN(S(=O)(=O)c3ccc4c(c3)OCCO4)CC2)c(F)c1 | < 30 | < 30 | < 30 | < 30 | 91.8 | inactive | inactive
4 | O=S(=O)(c1ccc2c(c1)OCCO2)N1CCN(S(=O)(=O)c2ccccc2F)CC1 | < 30 | < 30 | < 30 | < 30 | 114 | inactive | inactive
5 | O=S(=O)(NCCCCNS(=O)(=O)c1c(F)cccc1F)c1ccc2c(c1)OCCO2 | < 30 | < 30 | < 30 | < 30 | 113 | inactive | inactive
6 | O=S(=O)(c1c(F)cccc1F)C1CCN(S(=O)(=O)c2ccc3c(c2)OCCO3)CC1 | < 30 | < 30 | < 30 | < 30 | 104 | inactive | inactive
7 | O=S(=O)(N[C@H]1CC[C@H](NS(=O)(=O)c2c(F)cccc2F)CC1)c1ccc2c(c1)OCCO2 | < 30 | < 30 | < 30 | < 30 | 90.8 | inactive | inactive
8 | O=S(=O)(c1ccc2c(c1)OCCO2)N1CCN(S(=O)(=O)c2c(F)ccc(O)c2F)CC1 | < 30 | < 30 | < 30 | < 30 | 95.3 | inactive | inactive
9 | C[C@H]1CN(S(=O)(=O)c2c(F)cccc2F)CCN1S(=O)(=O)c1ccc2c(c1)OCCO2 | < 30 | < 30 | < 30 | < 30 | 109 | inactive | inactive
10 | O=S(=O)(c1ccc2c(c1)OCCO2)N1CCN(S(=O)(=O)c2ccc(F)cc2F)CC1 | < 30 | < 30 | < 30 | < 30 | 113 | inactive | inactive
11 | O=S(=O)(NCCCCCCNS(=O)(=O)c1c(F)cccc1F)c1ccc2c(c1)OCCO2 | < 30 | < 30 | < 30 | < 30 | 110 | inactive | inactive
12 | O=S(=O)(c1cccc(F)c1)N1CCN(S(=O)(=O)c2ccc3c(c2)OCCO3)CC1 | < 30 | < 30 | < 30 | < 30 | 107 | inactive | inactive
13 | O=S(=O)(c1ccccc1)N1CCN(S(=O)(=O)c2ccc3c(c2)OCCO3)CC1 | < 30 | < 30 | < 30 | < 30 | 108 | inactive | inactive
14 | O=S(=O)(c1c(F)cccc1F)N1CCN(S(=O)(=O)c2c(F)cccc2F)CC1 | < 30 | < 30 | < 30 | < 30 | 74.3 | inactive | inactive
15 | O=S(=O)(NCCCCCNS(=O)(=O)c1c(F)cccc1F)c1ccc2c(c1)OCCO2 | < 30 | < 30 | < 30 | < 30 | 114 | inactive | inactive
16 | O=S(=O)(c1ccc2c(c1)OCCO2)N1CCN(S(=O)(=O)c2cc(F)c(F)cc2F)CC1 | < 30 | < 30 | < 30 | < 30 | 105 | inactive | inactive

Row | SMILES | Activity [1] [%] | Activity [2] [%] | Activity [3] [%] | Activity [4] [%] | Activity (Pyruvate kinase PKM [5]) [%] | Activity (Pyruvate kinase PKM [6]) | Activity (Pyruvate kinase PKM [7])
17 | O=S(=O)(c1ccc2c(c1)OCCO2)N1CCN(S(=O)(=O)c2ccccn2)CC1 | < 30 | < 30 | < 30 | < 30 | 103 | inactive | inactive
18 | O=S(=O)(c1ccc(Cl)cc1)N1CCN(S(=O)(=O)c2ccc3c(c2)OCCO3)CC1 | < 30 | < 30 | < 30 | < 30 |  | inactive | inactive
19 | O=S(=O)(NCCCNS(=O)(=O)c1c(F)cccc1F)c1ccc2c(c1)OCCO2 | < 30 | < 30 | < 30 | < 30 | 106 | inactive | inactive
20 | O=S(=O)(c1ccc2c(c1)OCCO2)N1CCN(S(=O)(=O)c2ccc3c(c2)OCCO3)CC1 | < 30 | < 30 | < 30 | < 30 | 89.7 | inactive | inactive
21 | O=C1CN(S(=O)(=O)c2c(F)cccc2F)CCN1S(=O)(=O)c1ccc2c(c1)OCCO2 | < 30 | < 30 | < 30 | < 30 | 105 | inactive | inactive
22 | O=C1CN(S(=O)(=O)c2ccc3c(c2)OCCO3)CCN1S(=O)(=O)c1c(F)cccc1F | < 30 | < 30 | < 30 | < 30 | 96.9 | inactive | inactive
23 | N#Cc1ccc(S(=O)(=O)N2CCN(S(=O)(=O)c3ccc4c(c3)OCCO4)CC2)cc1 | < 30 | < 30 | < 30 | < 30 | 44.1 | inactive | inactive
24 | COc1ccc(S(=O)(=O)N2CCN(S(=O)(=O)c3ccc(OC)cc3)CC2)cc1 | < 30 | < 30 | < 30 | < 30 | 87.6 | inactive | inactive
25 | O=S(=O)(c1ccc(F)cc1)N1CCN(S(=O)(=O)c2ccc3c(c2)OCCO3)CC1 | < 30 | < 30 | < 30 | < 30 |  | inactive | inactive
26 | O=S(=O)(c1ccc2c(c1)OCCO2)C1CCN(S(=O)(=O)c2c(F)cccc2F)CC1 | < 30 | < 30 | < 30 | < 30 | 110 | inactive | inactive
27 | Cn1ccc2cc(S(=O)(=O)N3CCN(S(=O)(=O)c4c(F)cccc4F)CC3)ccc21 | < 30 | < 30 | < 30 | < 30 | 91.1 | inactive | inactive
28 | O=S(=O)(c1ccc2ccccc2c1)N1CCN(S(=O)(=O)c2c(F)cccc2F)CC1 | < 30 | < 30 | < 30 | < 30 | 138 | inactive | inactive
29 | O=S(=O)(c1ccc2c(c1)OCCCO2)N1CCN(S(=O)(=O)c2c(F)cccc2F)CC1 | < 30 | < 30 | < 30 | < 30 | 100 | inactive | inactive
30 | CC1(C)CCc2cc(S(=O)(=O)N3CCN(S(=O)(=O)c4c(F)cccc4F)CC3)ccc2O1 | < 30 | < 30 | < 30 | < 30 | 119 | inactive | inactive
31 | COc1ccc(S(=O)(=O)N2CCN(S(=O)(=O)c3c(F)cccc3F)CC2)cc1 | < 30 | < 30 | < 30 | < 30 | 102 | inactive | inactive
32 | C[C@@H]1CN(S(=O)(=O)c2c(F)cccc2F)CCN1S(=O)(=O)c1ccc2c(c1)OCCO2 | < 30 | < 30 | < 30 | < 30 | 98.8 | inactive | inactive
